Hits are enriched below; roughly 2.2% of the tested compounds scored in any of these assays.
FXN GAA850 act – activators of GAA850 frataxin (FXN) promoter. HEK293 lucGAA850 FXN promoter luciferase reporter, 24 h; percent of 10 µM SAHA response. activation, % at 6 µM. 0.56% of 360,000 active;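 active = activation above the average of all compounds screened plus 3 SD, cutoff fixed separately per campaign, cut at about 7.5% in these data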;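 also: 0% = DMSO wells and 100% = 10 µM SAHA wells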
V-ATPase pHluor – yeast V-ATPase proton transport regulation by pHLuorin; S. cerevisiae, pHLuorin cytosolic pH fluorescence; AID 504577; 0.37% of 350,000 active; response, % at 10 µM; in the data active = response mostly above about 7.3%, no sharp cut-off; inactive = mostly below about 5.4%; also: actives read high
GalR3 antag – blocks the human galanin receptor 3; O60755; HEK293 GalR3-CNG cAMP membrane potential fluorescence; galR3 body fused to GalR1 C-terminus; inhibition, % at 3 µM; 0.44% of 360,000 active; AID 651719;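 active = inhibition above the screen-wide average plus 3 SD, cut at about 13% in these data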;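 also: forskolin and galanin both at EC90 stimulate the cells; cAMP rise reported by CNG channel membrane potential dye signal; 0% = forskolin plus galanin with DMSO and 100% = forskolin alone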
Target sequence (O60755 1-299 limits assumed): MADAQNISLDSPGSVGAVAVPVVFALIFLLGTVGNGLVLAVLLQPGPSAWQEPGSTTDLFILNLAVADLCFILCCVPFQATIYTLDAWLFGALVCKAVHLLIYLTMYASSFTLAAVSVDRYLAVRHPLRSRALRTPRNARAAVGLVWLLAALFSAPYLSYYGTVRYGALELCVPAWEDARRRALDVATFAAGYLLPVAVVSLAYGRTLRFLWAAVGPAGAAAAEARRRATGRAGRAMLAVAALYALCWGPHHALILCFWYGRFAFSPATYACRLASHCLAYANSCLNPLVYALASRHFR
NR2E3 ag-1 – agonists of human NR2E3 nuclear receptor | Q9Y5X4 | CHO-S Gal4-NCOR/VP16-NR2E3 two-hybrid, luciferase | inhibition of corepressor binding, % at 3.98 µM | 0.35% of 360,000 active | AID 602229;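 active = inhibition above the mean of all tested compounds plus 3 SD, cut at about 70% in these data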;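 also: 0% = DMSO with NR2E3 transfected cells and 100% = cells lacking NR2E3 construct; higher means lower luciferase signal from less NR2E3 corepressor binding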
HIV Env fusion – blocks HIV Env-driven cell-cell fusion | 1.1% of 360,000 active | HeLa-JRFL Env/CEM21 cell fusion, luciferase | inhibition, % at 12.3 µM;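 active = mean replicate inhibition score of at least 50 and every replicate individually at or above 50; inconclusive = only one of the two criteria met; inactive = mean below 50 and not all replicates reaching 50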;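 also: 0% = plate neutral controls and 100% = maraviroc near 300 nM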
NR2E3 ag-2 – NR2E3 (human) agonism; Q9Y5X4; GST-NR2E3/biotin-RetCOR TR-FRET, 1536-well; inhibition of corepressor binding, % at 4.78 µM; 0.12% of 320,000 active;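 active = percent inhibition above the cutoff of mean plus 3 SD of all tested compounds, set per screening campaign, cut at about 20% in these data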;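 also: 0% = DMSO wells and 100% = biotin wells as full block of FRET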
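System: GST-tagged NR2E3 plus biotinylated RetCOR corepressor; Buffer or medium: pH 7.5 Tris-based buffer; Probe or stimulus: RetCOR corepressor, biotinylated, 7 nM; Doses: compound at 4.8 µM, single dose; Schedule: 5 h incubation at 4 °C; Technique: time-resolved FRET; Evaluation: percent inhibition of TR-FRET ratio; Replication: one well per compound, singlicate testing.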
Active calls of the source: *; ? = inconclusive; · = not tested or not shown; ! = not active in a repeat; [ ] = dose if it differs, or a comment.

SMILES	FXN GAA850 act	V-ATPase pHluor	GalR3 antag	NR2E3 ag-1	HIV Env fusion	NR2E3 ag-2
COc1cccc(NC(=O)Nc2nc(SC)ns2)c1	2	0	-11	-118	-36	0
Cc1noc(C)c1NC(=O)N(C)C[C@@H]1Oc2ccc(NS(=O)(=O)c3ccc(Cl)cc3)cc2CC(=O)N([C@H](C)CO)C[C@H]1C	·	·	·	·	13[16.7 µM]	·
CCOC(=O)c1ccc2nc3c(cc2c1)CCS3	12*	2	-6	-90	-10	7
CCSc1nc(N)c2c(C)c(C)sc2n1	4	-3	-6	-26	-107	2
O=C(CCN1CCCCC1)N[C@@H]1CC[C@H](CCn2cc(-c3ccccc3)nn2)O[C@@H]1CO	·	·	·	·	-8[16.7 µM]	·
CN(C)CC(=O)Nc1ccc2c(c1)[C@@H]1C[C@@H](CC(=O)NCc3ccccc3F)O[C@H](CO)[C@@H]1O2	·	·	·	·	8[16.7 µM]	·
C[C@H]1CN([C@@H](C)CO)C(=O)c2ccccc2-c2ccccc2CO[C@@H]1CN(C)C(=O)CCC(F)(F)F	·	·	·	·	57*[16.7 µM]	·
CCCCN(C(=O)c1cc(S(=O)(=O)N2CCCCCC2)ccc1OC)c1ccccc1	2	-3	-2	-28	93*	3
C[C@@H]1CN([C@H](C)CO)C(=O)c2cc(NC(=O)Cc3ccccc3)ccc2O[C@@H]1CN(C)S(=O)(=O)c1ccccc1	·	·	·	·	-8[16.7 µM]	·
C[C@H](CO)N1C[C@H](C)[C@H](CN(C)S(=O)(=O)c2cccs2)Oc2ccc(NC(=O)Nc3ccccc3)cc2CC1=O	·	·	·	·	105*[16.7 µM]	·
C[n+]1c2n(c3ccccc31)N=C(c1ccc(-c3ccccc3)cc1)CS2	-4	0	-3	-8	66*	2
Cc1noc(C)c1NC(=O)N(C)C[C@@H]1Oc2ccc(NS(=O)(=O)c3ccc(F)cc3)cc2CC(=O)N([C@H](C)CO)C[C@H]1C	·	·	·	·	-2[16.7 µM]	·
COc1ccc(NC(=O)c2ccc(Cl)c(S(=O)(=O)N3CCc4ccccc4C3)c2)cn1	0	3	5	-8	92*	1
CCOC(=O)c1c(C)cc2c(CO)n[nH]c(=O)c2c1C	-1	4	-2	-17	56*	·
OC12CCCCC1C(c1ccc3c(c1)OCO3)N(Cc1ccccc1F)CC2 (stereo not drawn)	1	-3	-10	-20	0	3
CN1CC(c2ccccn2)C2(SC(=S)N(Cc3ccccc3)C2=O)C12C(=O)Nc1ccccc12 (stereo not drawn)	2	-2	-4	-33	-5	1
CC1=CC(=O)C2=C(C)CC[C@@H]3[C@H](OC(=O)[C@H]3C)[C@@H]12	6	2	-8	-9	68*	0
Oc1ccc(CN2CCCCC2)c2cccnc12	1	-2	-1	-7	·	5
C[C@@H]1CN([C@H](C)CO)C(=O)c2cc(NC(=O)C3CCCCC3)ccc2O[C@@H](C)CCCCO[C@@H]1CN(C)S(=O)(=O)c1cccs1	·	·	·	·	-38[16.7 µM]	·
O=S(=O)(c1ccc(Cl)cc1)N1CCC(n2cnc3cc(C(F)(F)F)ccc32)CC1	0	-6	-9	17	64*	2
CNC[C@H]1OCCCC[C@H](C)Oc2ccc(NC(=O)Nc3ccc4c(c3)OCO4)cc2C(=O)N([C@H](C)CO)C[C@H]1C	·	·	·	·	-10[16.7 µM]	·
CCOc1c(C)cnc2c1c(=O)n(Cc1ccc(Cl)cc1)c(=O)n2C	3	3	0	0	85*	3
Cc1ccc(S(=O)(=O)N(C)C[C@@H]2OCCCC[C@H](C)Oc3ccc(NC(=O)Nc4ccccc4)cc3C(=O)N([C@@H](C)CO)C[C@H]2C)cc1	·	·	·	·	11[16.7 µM]	·
O=C(Nc1ccc(C(F)(F)F)cc1)Nc1ccc2c(c1)[C@@H]1C[C@H](CC(=O)N3CCc4ccccc4C3)O[C@H](CO)[C@@H]1O2	·	·	·	·	82*[16.7 µM]	·
O=C(N[C@@H]1CC[C@H](CCNS(=O)(=O)c2ccc(F)cc2)O[C@@H]1CO)C1CC1	·	·	·	·	59*[16.7 µM]	·
Oc1ccc(CNc2ccccc2F)c2cccnc12	0	4	-4	-3	114*!	1

High-throughput results as filed in PubChem BioAssay.
